Assay results as given in PMC6129982 (Nature, 2018).
Substitutions are numbered along the chain they refer to.

T1: Orco (Apocrypta bakeri, UniProt B0FAQ4)
T1 sequence (B0FAQ4 2-474): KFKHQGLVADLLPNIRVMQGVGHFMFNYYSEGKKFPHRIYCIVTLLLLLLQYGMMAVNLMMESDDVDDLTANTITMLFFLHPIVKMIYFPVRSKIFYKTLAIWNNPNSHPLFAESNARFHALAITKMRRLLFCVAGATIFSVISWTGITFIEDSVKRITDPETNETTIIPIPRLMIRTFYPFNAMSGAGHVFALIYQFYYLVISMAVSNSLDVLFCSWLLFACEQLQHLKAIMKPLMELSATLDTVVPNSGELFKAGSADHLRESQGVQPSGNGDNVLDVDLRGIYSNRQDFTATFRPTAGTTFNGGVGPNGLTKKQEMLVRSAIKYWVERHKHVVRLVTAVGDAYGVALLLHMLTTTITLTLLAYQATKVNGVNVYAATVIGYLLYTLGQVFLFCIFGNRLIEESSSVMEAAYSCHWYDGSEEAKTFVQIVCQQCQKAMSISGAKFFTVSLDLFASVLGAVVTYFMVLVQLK

T2: Orco-Fab complex (Apocrypta bakeri, UniProt B0FAQ4)
T2 sequence (B0FAQ4 2-474): T1 sequence (B0FAQ4 2-474)

T3: Orco L473A (Apocrypta bakeri, UniProt B0FAQ4, L473A)
T3 sequence (B0FAQ4 1-474 L473A): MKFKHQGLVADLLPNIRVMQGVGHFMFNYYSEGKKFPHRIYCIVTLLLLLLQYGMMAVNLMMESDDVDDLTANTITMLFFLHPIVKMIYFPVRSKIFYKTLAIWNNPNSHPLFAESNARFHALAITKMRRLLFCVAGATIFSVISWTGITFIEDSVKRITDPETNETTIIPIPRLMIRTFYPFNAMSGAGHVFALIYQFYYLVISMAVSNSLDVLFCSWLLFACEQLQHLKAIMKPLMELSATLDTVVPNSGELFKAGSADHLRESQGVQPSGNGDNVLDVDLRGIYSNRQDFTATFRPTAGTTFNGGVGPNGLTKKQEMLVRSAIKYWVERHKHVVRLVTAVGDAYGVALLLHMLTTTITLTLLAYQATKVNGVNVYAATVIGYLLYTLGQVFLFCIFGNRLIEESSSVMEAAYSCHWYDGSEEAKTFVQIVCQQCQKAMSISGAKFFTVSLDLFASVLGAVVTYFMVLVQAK

T4: Orco V469A (Apocrypta bakeri, UniProt B0FAQ4, V469A)
T4 sequence (B0FAQ4 1-474 V469A): T3 sequence (B0FAQ4 1-474 L473A) with V469A, A473L

T5: Orco T465A (Apocrypta bakeri, UniProt B0FAQ4, T465A)
T5 sequence (B0FAQ4 1-474 T465A): T3 sequence (B0FAQ4 1-474 L473A) with T465A, A473L

T6: Orco S458A (Apocrypta bakeri, UniProt B0FAQ4, S458A)
T6 sequence (B0FAQ4 1-474 S458A): T3 sequence (B0FAQ4 1-474 L473A) with S458A, A473L

B1: Apocrypta bakeri Orco, purified (residues Lys2-Lys474, Strep-GFP tag cleaved) (receptor, UniProt B0FAQ4 2-474, looked up)
chain: T1 sequence (B0FAQ4 2-474)

What was measured:
Orco [1] = target: T1, Orco; assay: Isothermal titration calorimetry; type: binding
Summary of the method: (§1)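 A. bakeri Orco was expressed from baculovirus in HEK293S GnTi− cells, StrepTactin-purified and tag-cleaved in HBS/0.05% digitonin. It was used alone or complexed with Fab (1.5-fold molar excess) at ~10 μM monomer. VUAA1 (0.5 mM in the same buffer, 0.5% DMSO matched) was injected at 25 °C: 0.4 μL, then 19 × 2 μL, 150 s apart. A single-site fit (n fixed at 1, first injection excluded) gave Kd, ΔH and ΔQdil; three independent purifications.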

Orco-Fab complex = target: T2, Orco-Fab complex; assay: Isothermal titration calorimetry; type: binding
Summary of the method: as §1

Orco [2] = target: T1, Orco; assay: Whole-cell voltage-clamp VUAA1 dose-response, HEK293 cell expressing Orco; type: cell-based
Summary of the method: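 Whole-cell recording used Flp-In T-Rex 293 cells stably expressing GFP-tagged wild-type Orco, held at −80 mV. Bath: 135 mM NaCl, 5 mM KCl, 2 mM CaCl2, 2 mM MgCl2, 10 mM glucose, HEPES pH 7.3. Pipette: 150 mM KCl, 10 mM NaCl, 1 mM EDTA, HEPES pH 7.45. VUAA1 was diluted in bath solution and locally perfused. Current was normalised to the current at the highest concentration and Hill-fitted; four cells, mean ± s.d. Outside-out patches were held at −140 mV.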

Orco L473A = target: T3, Orco L473A; assay: Cell-based GCaMP assay, mutant Orco homomer; set-up: species or system A. bakeri; conditions: mutation of Leu473 to alanine
Summary of the method: (§2)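 Orco alone (A. bakeri wild-type or point mutant, or An. gambiae) was transfected with GCaMP6s into HEK293 cells by lipofectamine. After 4 h plus 24 h, cells were read in HEPES-buffered HBSS pH 7.4 with 5 mM CaCl2. VUAA1 was added after 34 s at seven concentrations plus zero, four wells each. GCaMP fluorescence (480/527 nm, 37 °C) was followed for 2 min. A Hill equation fitted to ΔF/Fo gave EC50 and n over N independent replicates.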

Orco V469A = target: T4, Orco V469A; assay: Cell-based GCaMP assay, mutant Orco homomer; set-up: species or system A. bakeri; conditions: mutation of Val469 to alanine
Summary of the method: as §2

Orco T465A = target: T5, Orco T465A; assay: Cell-based GCaMP assay, mutant Orco homomer; set-up: species or system A. bakeri; conditions: mutation of Thr465 to alanine
Summary of the method: as §2

Orco S458A = target: T6, Orco S458A; assay: Cell-based GCaMP assay, mutant Orco homomer; set-up: species or system A. bakeri; conditions: mutation of Ser458 to alanine
Summary of the method: as §2

cryo-EM structure = target: the molecule itself; assay: cryo-EM structure
[3] = ITC 25 °C, fitted parameter, mean ± s.d.
[4] = ITC 25 °C, single-site model, mean ± s.d.

Row | Molecule | Kd (Orco [1]) [µM] | heat associated with sample dilution (ΔQdil) (Orco [1]; [3]) [kcal/mol] | enthalpy of binding (ΔH) (Orco [1]; [4]) [kcal/mol] | Kd (Orco-Fab complex) [µM] | binding affinity of Orco-Fab complex for VUAA1 versus Orco (Orco-Fab complex; ITC) | heat associated with sample dilution (ΔQdil) (Orco-Fab complex; [3]) [kcal/mol] | enthalpy of binding (ΔH) (Orco-Fab complex; [4]) [kcal/mol] | EC50 (Orco [2]) [µM] | channel activation (Orco [2]; Orco expressed independently, whole-cell and outside-out patch recording) | Hill coefficient n (Orco [2]; whole-cell current, Hill fit, four independent cells, mean ± s.d.) | enhancement of apparent sensitivity of Orco homomers versus wild-type (Orco L473A) [fold] | enhancement of apparent sensitivity of Orco homomers versus wild-type (Orco V469A) [fold] | VUAA1 responses in Orco homomers versus wild-type (Orco T465A) | VUAA1 responses in Orco homomers versus wild-type (Orco S458A) | stoichiometry N (cryo-EM structure)
1 | CCc1ccc(NC(=O)CSc2nnc(-c3cccnc3)n2CC)cc1 [VUAA1] | 13 ± 1 | -1.0 ± 0.1 | -8.3 ± 0.6 | 18 ± 2 | retained its binding affinity | -1.0 ± 0.2 | -9.7 ± 0.4 | 64 ± 7 | activated | 3.5 ± 0.5 | 10 | 10 | strongly attenuated | strongly attenuated | –
2 | B1 | – | – | – | – | – | – | – | – | – | – | – | – | – | – | 4
